Assay results published in ChEMBL document CHEMBL1681681, “Synthesis and anti-migrative evaluation of moverastin derivatives” (Bioorg Med Chem Lett, 2011).

Assays:
[1] = Cytotoxicity against human EC17 cells assessed as cell viability by trypan blue dye; format: cell-based
Outline: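 EC17 cells are tested for viability by trypan blue dye exclusion. The 50% inhibitory concentration for viability is estimated from this assay.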

[2] = Antimigratory activity against human EC17 cells assessed as inhibition of migration after 24 hrs by chemotaxis cell chamber assay; format: functional, cell-based; details: EC17, 24 h
Outline: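 Chemotaxis chamber: EC17 cells in upper chamber with graded compound concentrations; lower chamber holds EC17-conditioned medium (from 24 h cultures in RPMI1640 + 1% FBS) as chemoattractant. After 24 h, cells migrated through the filter to its lower side are counted. Counts are mean SD of five fields. IC50 is derived from these counts.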

[3] = biological target: Protein farnesyltransferase (Homo sapiens, UniProt P49354+P49356); experiment: Inhibition of protein farnesyltransferase from human EC17 cells using [3H]FPP and […]-H-Ras; format: cell-based
Outline: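 FTase is partially purified from EC17 cells. It is incubated with [3H]-farnesylpyrophosphate plus recombinant GST-H-Ras as substrates, with or without test compound. Compounds are tested up to 100 µM.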

SMILES | IC50 [2] | IC50 [3] | IC50 [1]
C=C(CCC1CCCCC1)C(O)Cc1c(O)cc(C)c(C=O)c1O (centres undefined) | 8.43 µM | > 100 µM | 87 µM
C=C(CC/C=C(\C)CCC=C(C)C)C(O)Cc1c(O)cc(C)c(C=O)c1O (centres undefined) | 7.53 µM | > 100 µM | > 80 µM
C=C(C)C(O)Cc1c(O)cc(C)c(C=O)c1O (centres undefined) | 30 µM | > 100 µM | > 130 µM
C=C(CCc1c(C)cccc1C)C(O)Cc1c(O)cc(C)c(C=O)c1O (centres undefined) | 10.6 µM | > 100 µM | 45 µM
C=C(CCC12CC3CC(CC(C3)C1)C2)C(O)Cc1c(O)cc(C)c(C=O)c1O (centres undefined) | 6.52 µM | > 100 µM | 55 µM
C=C(CC[C@@]1(C)[C@H](C)CCC(=O)[C@@H]1C)C(O)Cc1c(O)cc(C)cc1O (some centres undefined) | 21.4 µM | > 100 µM | > 28 µM
C=C(CC[C@@]1(C)[C@H](C)CCC(=O)[C@@H]1C)[C@H](O)Cc1c(O)cc(C)c(C=O)c1O [MOVERASTIN A] | 7.22 µM | > 100 µM | > 77 µM

These reach a lower IC50 [2]. Values come first.

IC50 [2] | IC50 [3] | SMILES | IC50 [1]
1.98 µM | 14.7 µM | C=C(CC[C@H]1[C@@H](C)CCCC1(C)C)C(O)Cc1c(O)cc(C)c(C=O)c1O (relative stereo) | 46 µM
2.12 µM | > 100 µM | Cc1cc(O)c(CC(O)C(C)CC[C@H]2[C@@H](C)CCCC2(C)C)c(O)c1C=O (relative stereo) | 16 µM
4.41 µM | > 100 µM | C=C(CC[C@H]1[C@@H](C)CCCC1(C)C)C(=O)Cc1c(O)cc(C)c(C=O)c1O (relative stereo) | 18 µM
2 µM | > 100 µM | Cc1cc(O)c2c(c1C=O)OCC(CC[C@H]1[C@@H](C)CCCC1(C)C)=CC2 (relative stereo) | 18 µM
4.57 µM | > 100 µM | C=C(CC[C@H]1[C@@H](C)CCCC1(C)C)C(O)Cc1c(OC)cc(C)c(C=O)c1O (relative stereo) | 18 µM
2.17 µM | > 100 µM | C=C(CC[C@H]1[C@@H](C)CCCC1(C)C)C(O)Cc1c(O)cc(C)cc1O (relative stereo) | 17 µM
